Screening data as filed in PubChem BioAssay.
Hits are enriched below; roughly 4.2% of the tested compounds scored in any of these assays.
OX1R antag-1: OX1R (human) antagonism. inhibition, % at 6.6 µM. OX1R-expressing cells, FRET antagonist read-out. AID 485270. O43613. actives 1.8% (n = 330,000); in the data active means inhibition mostly above about 38%, no sharp cut-off; inactive means mostly below about 40%;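 further: 0% = agonist challenge alone and 100% = reference antagonist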
Target sequence (O43613 whole entry, looked up): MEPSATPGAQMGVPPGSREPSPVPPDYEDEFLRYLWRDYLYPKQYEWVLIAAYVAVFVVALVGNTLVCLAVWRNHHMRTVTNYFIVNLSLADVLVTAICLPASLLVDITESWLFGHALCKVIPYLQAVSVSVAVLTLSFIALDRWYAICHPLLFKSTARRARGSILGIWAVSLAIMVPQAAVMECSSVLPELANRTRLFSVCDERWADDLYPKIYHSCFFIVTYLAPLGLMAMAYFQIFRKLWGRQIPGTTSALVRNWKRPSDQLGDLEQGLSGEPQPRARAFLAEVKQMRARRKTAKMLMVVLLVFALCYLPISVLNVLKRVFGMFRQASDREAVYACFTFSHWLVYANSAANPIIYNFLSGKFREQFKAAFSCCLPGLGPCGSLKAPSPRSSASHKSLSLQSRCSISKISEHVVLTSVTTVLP
OX1R antag-2: antagonists of human orexin 1 receptor | O43613 | CHO/OX1R cells, Fluo-8 calcium fluorescence, orexin A | inhibition, % at 5 µM | actives 0.43% (n = 330,000) | AID 434989;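 active means inhibition above its plate's threshold, mean inhibition of all tested compounds on the plate plus 3 SD, cut at about 37% in these data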;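 further: 0% = orexin A challenge wells and 100% = SB-334867-A antagonist wells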
CHO parental Ca: signal in parental CHO cells, OX1R antagonist counter-screen. parental CHO-K1, ATP-induced calcium, Fluo-8 fluorescence. inhibition, % at 5.6 µM. actives 0.63% (n = 330,000). AID 463079;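 active means inhibition above that plate's mean sample inhibition plus 3 SD, cut at about 26% in these data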;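 further: 0% = ATP-challenged DMSO wells and 100% = DMSO wells without ATP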
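Assay system – parental CHO cells · Reagent – ATP stimulus · Detection – intracellular calcium via Fluo-8 no-wash fluorescent dye · Evaluation – percent inhibition of ATP-evoked calcium rise, normalized to controls · Controls – ATP wells versus no-ATP DMSO wells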
GalR3 antag: blocks the human galanin receptor 3; O60755; HEK293 GalR3-CNG cAMP membrane potential fluorescence; galR3 body fused to GalR1 C-terminus; inhibition, % at 3 µM; actives 0.44% (n = 360,000);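 active means inhibition above the screen-wide average plus 3 SD, cut at about 13% in these data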;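 further: forskolin and galanin both at EC90 stimulate the cells; cAMP rise reported by CNG channel membrane potential dye signal; 0% = forskolin plus galanin with DMSO and 100% = forskolin alone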
TAAR1 ag: agonists of human TAAR1 | CHO RD-HGA16 TAAR1, Fluo-8 calcium fluorescence; vehicle wells 0%, saturating PEA agonist 100% | activation, % at 3 µM | actives 0.99% (n = 360,000);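 active means activation above the mean activation of all test compounds in the run plus 3 SD, cut at about 38% in these data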
Target sequence (Q96RJ0 whole entry, looked up): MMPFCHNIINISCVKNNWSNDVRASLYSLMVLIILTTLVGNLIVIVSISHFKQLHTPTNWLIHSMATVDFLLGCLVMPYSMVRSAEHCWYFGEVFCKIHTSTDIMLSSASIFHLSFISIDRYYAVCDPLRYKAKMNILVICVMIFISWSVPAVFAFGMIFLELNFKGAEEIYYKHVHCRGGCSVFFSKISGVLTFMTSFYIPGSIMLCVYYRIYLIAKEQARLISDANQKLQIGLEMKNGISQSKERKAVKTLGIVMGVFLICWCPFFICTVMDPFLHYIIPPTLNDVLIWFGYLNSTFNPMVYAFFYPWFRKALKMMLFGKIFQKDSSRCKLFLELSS
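Repeats: no replicates (n 1) | Material: CHO-derived RD-HGA16 cells with stable Gα16 and human TAAR1 | Technique: Kinetic Fluo-8 calcium fluorescence | Schedule: 17-24 h seeding, 75 min 37 °C dye, 30 min RT | Evaluation: % activation from peak over basal fluorescence ratio, DMSO-to-PEA scaled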
TAAR1 antagonist: antagonists of human TAAR1; actives 1.5% (n = 360,000); inhibition, % at 3 µM; Q96RJ0; AID 624466; CHO RD-HGA16 TAAR1, Fluo-8 calcium fluorescence, antagonist;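 active means inhibition above a per-plate cutoff, the mean inhibition of test compounds on that plate plus 3 SD, cut at about 49% in these data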;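 further: 0% = DMSO plus EC80 beta-PEA response and 100% = DMSO alone without agonist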
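Test system: hTAAR1-expressing CHO RD-HGA16 cells, Gα16-coupled; Probe or stimulus: EC80 β-phenethylamine stimulus; Compound dosing: single nominal final test compound concentration of 3 µM; Timing: 140 s kinetic read after compound, 140 s after agonist; Signal: Fluo-8 calcium-sensitive fluorescence; Measure: % inhibition of agonist calcium response; Controls: DMSO and EC80 PEA controls.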
nonsel antag count: nonselective antagonist in TAAR1 antagonist counter-screen; shares compounds with TAAR1 antagonist; counterscreen cell line, calcium fluorescence, antagonist mode; inhibition, % at 3 µM; actives 77% (n = 2,400); AID 651780; in the data active means inhibition above about 22%;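 further: CHO-Ga16 host cells stimulated with ATP at an EC80 level; 0% = agonist EC80 plus vehicle and 100% = vehicle without agonist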
TAAR1 ant conf: human TAAR1 antagonism, confirmed; shares compounds with TAAR1 antagonist; TAAR1-expressing cells, fluorescence antagonist read-out; inhibition, % at 3 µM; actives 40% (n = 2,400); in the data active means inhibition above about 49%;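 further: CHO-Ga16 host cells challenged with agonist PEA near its EC80; 0% = agonist at EC80 plus vehicle and 100% = vehicle with no agonist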
Ga16 ag counter: counter-screen for TAAR1 antagonists: nonselective Ga16 agonists. shares compounds with TAAR1 antagonist. Ga16-expressing cells, calcium fluorescence, agonist counterscreen. activation, % at 3 µM. actives 18% (n = 2,400); in the data active means activation above about 12%;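 further: 0% = vehicle wells and 100% = saturating stimulus response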
TAAR1 ag count: counter-screen for human TAAR1 antagonists: TAAR1 agonists; shares compounds with TAAR1 antagonist; activation, % at 3 µM; actives 2% (n = 2,400); hTAAR1 cell line, fluorescence activation, agonist mode; AID 651955; in the data active means activation above about 37%;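 further: CHO cells stably expressing TAAR1 with calcium dye readout; 0% = DMSO vehicle and 100% = full agonist response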
* hit, by the source's call; / = no result given.

SMILES	OX1R antag-1	OX1R antag-2	CHO parental Ca	GalR3 antag	TAAR1 ag	TAAR1 antagonist	nonsel antag count	TAAR1 ant conf	Ga16 ag counter	TAAR1 ag count
CCN1CCN(Cc2ccc(NC(=O)c3ccc(C)c(NC(=O)C(=O)c4c[nH]c5ccccc45)c3)cc2C(F)(F)F)CC1	46.1	8.5	22.1	-7.4	20.7	78.5*	45.8*	47.1	10.6	10.3
COc1ccc(CN(C)C[C@H]2Oc3c(NC(=O)Nc4ccccc4)cccc3C(=O)N([C@H](C)CO)C[C@@H]2C)cc1	7.9	-10.1	-28.1	-2.9	19.5	60.9*	24.7*	41.2	10.6	10.5
CC(C)c1ccc(S(=O)(=O)N2CCN(C(=O)CCNS(=O)(=O)c3ccccc3F)CC2)cc1	9.1	-8.9	-28.0	-0.7	6.4	-16.7	/	/	/	/
CC(=O)N1C[C@H]2CON(C)[C@H]2C[C@H]1c1cccc(-c2ccccc2)c1	/	/	/	-6.6	8.5	-3.9	/	/	/	/
COc1ccc(C2CC(=O)c3cc(OC)c(OC)cc32)cc1OC (stereo not drawn)	7.5	-5.1	-7.8	-3.4	-0.2	-31.2	/	/	/	/
O=c1oc2ccccc2c(N2CCC(c3ccccc3)CC2)c1[N+](=O)[O-]	7.3	-9.3	-0.9	-8.6	6.8	-11.4	/	/	/	/
O=C1N(c2ccc3c(c2)OCCO3)C(c2ccccc2)C1(F)F (stereo not drawn)	3.9	-15.2	-2.5	-10.0	0.6	-17.1	/	/	/	/
CCC(=O)N1CCN(c2ccc(NC(=O)COc3ccccc3[N+](=O)[O-])cc2)CC1	20.2	-23.6	-15.8	-5.7	21.3	86.4*	31.9*	57.2*	13.9*	14.5
Cc1cc([N+](=O)[O-])cc2c1-c1ncccc1C2=Nc1ccccc1	6.4	-22.1	-5.6	-9.2	-0.5	7.2	/	/	/	/
COCCNC(=O)c1cc(-c2ccc(-c3ccccc3)cc2)nc2ccccc12	32.5	-22.9	-8.6	-2.2	4.1	55.1*	25.0*	35.5	6.5	0.7
O=S(=O)(Nc1ccc2c(c1)OCCO2)c1cccc2nsnc12	43.3	-8.5	-9.8	-7.3	10.2	-2.9	/	/	/	/
Cc1[nH]c(=O)c(C#N)cc1-c1ccncc1	10.0	-11.5	-6.7	/	1.0	-0.3	/	/	/	/
CCN1C=C(Cc2cccs2)C2=C(C1)C(c1cccs1)C(C#N)=C(N)O2 (stereo not drawn)	31.4	-11.8	-18.4	-2.4	25.9	53.1*	20.1	37.5	6.0	9.5
COc1ccc([C@H]2CC(=O)C=C(c3cc(F)ccc3OC)C2)cc1	2.7	-11.6	-12.8	-7.1	11.5	30.0	/	/	/	/
O=c1n(Cc2ccc(Cl)cc2)c2sc3c(c2c2ncnn12)CCCC3	9.0	-34.4	-29.5	3.2	7.2	66.3*	19.7	35.5	8.8	16.2
CN1/C(=C\C(=O)COC(=O)c2ccco2)C(C)(C)c2ccccc21	32.3	-5.7	-3.8	-5.9	7.1	-10.7	/	/	/	/
CC(=O)c1cccc(NC(=O)c2ccc(-c3ccccc3[N+](=O)[O-])o2)c1	68.8*	-6.9	-26.0	5.2	32.0	61.8*	24.0*	43.2	17.9*	17.9
CC(=O)Oc1ccc(C(=O)Nc2cc(NC(=O)c3ccc(OC(C)=O)cc3)cc(C(=O)NC(C)(C)C)c2)cc1	4.1	8.5	15.1	-4.0	5.3	67.0*	32.3*	42.5	4.8	6.0
CCn1c(SCC(=O)N2CCN(c3ccccc3)CC2)nc2c(c1=O)SC(C)C2 (stereo not drawn)	10.0	-40.9	-3.4	/	-1.9	-38.4	/	/	/	/
O=C(COC(=O)c1ccc2ccccc2n1)NCc1ccccc1	14.2	-0.7	-31.4	5.5	2.0	-11.1	/	/	/	/
COc1cc(/C=N/NC(=O)c2cccc(NC(=O)c3ccccc3)c2)ccc1O	10.6	-14.3	-22.6	10.2	14.3	64.5*	30.5*	56.9*	7.2	6.6
Cc1cccc(C(=O)N[C@H](C(=O)OCc2cc(=O)n3c(n2)sc2ccccc23)C(C)C)c1	29.0	-16.4	-22.1	-3.9	11.8	40.7	/	/	/	/
C[C@@]12C(=O)N(Cc3ccc(-c4ccccc4)cc3)CC(=O)N1[C@H](/C=C/c1ccccc1)[C@@H]1C(=O)N(c3ccccc3)C(=O)[C@@H]12	11.5	-25.7	-22.2	-2.1	10.1	53.9*	30.2*	30.1	3.4	3.5
COc1ccc(OCc2nnc(SCC(=O)Nc3oc(C)c4c(C)n[nH]c(=O)c34)n2C)cc1	/	/	/	2.6	0.8	-19.9	/	/	/	/
CCN1CCN(Cc2ccc(NC(=O)c3cccc(-c4ccc5nc(NC(=O)C6CC6)sc5n4)c3)cc2C(F)(F)F)CC1	/	/	/	0.7	17.4	65.7*	44.2*	59.7*	11.3	12.5
SMILES	OX1R antag-1	OX1R antag-2	CHO parental Ca	GalR3 antag	TAAR1 ag	TAAR1 antagonist	nonsel antag count	TAAR1 ant conf	Ga16 ag counter	TAAR1 ag count
Cc1nc2ccccc2c(=O)n1/N=C/c1ccc(C(C)C)cc1	-0.8	-14.2	-6.2	-9.6	3.5	61.0*	30.9*	43.3	1.7	-2.6
Cc1cc(C(=O)CSc2ccc(Cl)cc2)cc(C)c1OC(=S)N(C)C	36.0	-23.4	-1.0	-0.7	5.2	62.5*	19.0	37.0	0.9	0.7
CC1CCCCC1NC(=O)c1ccc(-n2cncn2)c([N+](=O)[O-])c1 (stereo not drawn)	32.6	-24.3	-10.4	-1.4	0.7	-8.3	/	/	/	/
C[C@H](CO)N1C[C@H](C)[C@@H](CN(C)C(=O)NC2CCCC2)Oc2cc(Br)ccc2S1(=O)=O	/	/	/	-6.1	0.9	-15.8	/	/	/	/
OCc1cn(-c2ccccc2)nc1-c1ccc(-c2nn(-c3ccccc3)cc2CO)cc1	4.1	-9.6	-10.2	0.0	20.6	54.5*	41.3*	60.9*	11.9*	12.3
Cc1ccc2c(c1)C(=O)C(=O)N2Cc1ccc(Br)cc1	2.6	-7.6	-12.7	1.4	18.2	82.0*	19.3	43.1	7.5	-0.1
CCO[C@@H]1OC(C(=O)N2CCN(Cc3ccc4c(c3)OCO4)CC2)=C[C@H](C2CCCCC2)[C@H]1CCCO	29.4	-12.2	-19.8	-4.6	14.7	66.9*	29.1*	44.8	8.6	7.0
Cc1cccc(NC(=O)c2cccc(N3C(=O)C4C5C=CC(C6CC56)C4C3=O)c2)c1 (stereo not drawn)	5.7	-16.8	1.9	-2.4	7.5	58.4*	34.8*	37.6	9.8	6.8
